We go through 16 molecules from ChEMBL document CHEMBL1806372, “Cytotoxic ring A-modified steroid analogues derived from Grundmann's ketone” (Eur J Med Chem, 2011).

One assay has as its system HL-60. As to the kind of experiment: Cytotoxicity against human HL60 cells after 24 hrs by MTT assay. Format: functional, cell-based. The note with it: HL-60, 24 h. The method, boiled down: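 HL-60 cells kept in RPMI 1640 with 10% FBS, no antibiotics, 37 °C, humidified 5% CO2. Cells (9 × 10^5 cells/mL) exposed to compound in 96-well plates for 24 h at 37 °C. MTT in PBS (5 mg/mL) added for 2 h, then DMSO, shaken 1 h and read photometrically. IC50 determined; cisplatin reference.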
(In general: Formazan colour is commonly taken as a measure of viable cells.)

A further assay deals with Escherichia coli. As to the kind of experiment: Antibacterial activity against Escherichia coli assessed as zone of inhibition at 5 uL and 32 degC after 36 hrs by disk diffusion method. The assay is classed as functional. The procedure, abridged:
(§1)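 Disc diffusion on AC agar, each strain spread evenly over the medium; test compounds given as 1% (w/v) DMSO solutions. Plates covered and incubated 36 h at 32 °C, then the diameter of the zone of inhibited growth measured in mm. Tetracycline served as antibacterial reference.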
(In general: A growth-free zone around the sample is the usual read-out of agar diffusion tests.)

The nature of assay [1]: (§2) Antibacterial activity against Pseudomonas antimicrobica assessed as zone of inhibition at 5 uL and 32 degC after 36 hrs by disk diffusion method. The assay is classed as functional, Burkholderia gladioli. The procedure, abridged: as §1
A further assay deals with Staphylococcus equorum. Kind of assay: Antibacterial activity against Staphylococcus equorum assessed as zone of inhibition at 5 uL and 32 degC after 36 hrs at by disk diffusion method. The assay is classed as functional. The procedure, abridged: as §1
A further assay deals with Streptococcus entericus. Kind of assay: Antibacterial activity against Streptococcus entericus assessed as zone of inhibition at 5 uL and 32 degC after 36 hrs by disk diffusion method. The assay is classed as functional. The procedure, abridged:
as §1

The subject of another assay is Yarrowia lipolytica. As to the kind of experiment: Antifungal activity against Yarrowia lipolytica assessed as zone of inhibition at 5 uL and 28 degC after 36 hrs by disk diffusion method. Format: functional. The method, boiled down:
(§3)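 Agar disc diffusion with the test compound applied as a 1% (w/v) DMSO solution. Yeasts were grown on AC agar and Aspergillus niger on potato dextrose broth agar, each strain spread evenly. Plates were covered and kept 36 h at 28 °C, and the inhibition zone diameter was read in mm. Clotrimazole served as reference.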

A further assay has as its system Nakaseomyces glabratus. As to the kind of experiment: Antifungal activity against Candida glabrata assessed as zone of inhibition at 5 uL and 28 degC after 36 hrs by disk diffusion method. Format: functional. The procedure, abridged: as §3
The next assay deals with Aspergillus niger. As to the kind of experiment: Antifungal activity against Aspergillus niger assessed as zone of inhibition at 5 uL and 28 degC after 36 hrs by disk diffusion method. The assay is classed as functional. The method, boiled down:
as §3

Assay [2] in a line: Antifungal activity against Hyphopichia burtonii assessed as zone of inhibition at 5 uL and 28 degC after 36 hrs by disk diffusion method. The assay is classed as functional. The procedure, abridged: as §3
For the next assay, the system named is Burkholderia gladioli. The assay is described as §2. The assay is classed as functional. The method, boiled down: as §1

Calls of active or inactive are those of the source. The calls are words filed in the database; no cut-off is given here.

Broadly, the IC50 is the midpoint of a concentration-inhibition curve. A high value points to weaker potency in that assay. In the assay on HL-60, `CC(C)CCC[C@@H](C)[C@H]1CC[C@H]2C3=CC[C@@H]4C(=O)OC(=O)[C@@H]4[C@@H]3CC[C@]12C` had an IC50 of 30 µM. In addition, the “diameter of the inhibition zone (DIZ)” value with Escherichia coli turned out to be 7 mm; in assay [1] it was 10 mm; in the assay with Streptococcus entericus, 12 mm; in the assay with Nakaseomyces glabratus it was 8 mm. Also, the “diameter of the inhibition zone (DIZ)” value with Staphylococcus equorum, with Yarrowia lipolytica and in the assay on Aspergillus niger was “inactive” each time. The inhibition zone (IZ) in assay [2] is 10 mm.
`CC(C)CCC[C@@H](C)[C@H]1CC[C@H]2C(/C=C/CO)=CCC[C@]12C`: the IC50 in the assay on HL-60 was 32 µM. Besides, the “diameter of the inhibition zone (DIZ)” value with Escherichia coli worked out at 10 mm; in assay [1], 18 mm; with Staphylococcus equorum, 12 mm; in the assay on Streptococcus entericus it was 14 mm; in the assay on Nakaseomyces glabratus it was 18 mm. The “diameter of the inhibition zone (DIZ)” value with Yarrowia lipolytica and in the assay with Aspergillus niger was “inactive” each time. In addition, the inhibition zone (IZ) in assay [2] turned out to be 22 mm.
In the assay with HL-60, `CC(C)CCC[C@@H](C)[C@H]1CC[C@H]2C(/C=C/CN3C(=O)C=CC3=O)=CCC[C@]12C` showed an IC50 of 32 µM. The “diameter of the inhibition zone (DIZ)” value was 9 mm with Escherichia coli; 10 mm in [1]; 11 mm in the assay with Staphylococcus equorum; 15 mm in the assay with Streptococcus entericus; 7 mm with Nakaseomyces glabratus. Further, the “diameter of the inhibition zone (DIZ)” value with Yarrowia lipolytica and in the assay with Aspergillus niger was “inactive” throughout. Moreover, the inhibition zone (IZ) in [2] stood at 8 mm.
On to `CC(C)=CCCC1=CCn2c(=O)ccc(=O)n2C1`, for which the half-maximal inhibitory concentration (IC50) with HL-60 is 41 µM. Also, the “diameter of the inhibition zone (DIZ)” value in the assay on Escherichia coli, with Burkholderia gladioli, in the assay on Staphylococcus equorum, with Streptococcus entericus, with Yarrowia lipolytica and with Nakaseomyces glabratus was “inactive” in each case. The “diameter of the inhibition zone (DIZ)” value (in the assay on Aspergillus niger; in assay [2]) was “inactive” throughout.
`CC(C)CCC[C@@H](C)[C@H]1CC[C@H]2C(C#CCCO)=CCC[C@]12C` came in with an IC50 in the assay on HL-60 of 38 µM. The “diameter of the inhibition zone (DIZ)” value with Escherichia coli came out at 10 mm; in assay [1] it was 11 mm; in the assay on Staphylococcus equorum, 6 mm; in the assay on Streptococcus entericus it was 14 mm; with Nakaseomyces glabratus it was 10 mm. The “diameter of the inhibition zone (DIZ)” value in the assay with Yarrowia lipolytica and with Aspergillus niger was “inactive” each time. Moreover, in [2], the inhibition zone (IZ) was 11 mm.
`CC(C)CCC[C@@H](C)[C@H]1CC[C@H]2C3=CCn4c(=O)n(C)c(=O)n4[C@@H]3CC[C@]12C` registered an IC50 with HL-60 of 13 µM. The “diameter of the inhibition zone (DIZ)” value in the assay with Escherichia coli, in the assay on Burkholderia gladioli, in the assay on Streptococcus entericus, in the assay on Yarrowia lipolytica, in the assay on Nakaseomyces glabratus and in the assay with Aspergillus niger was “inactive” in each case. For the same molecule, the “diameter of the inhibition zone (DIZ)” value in assay [2] is “inactive”. Besides, in the assay with Staphylococcus equorum, the “diameter of the inhibition zone (DIZ)” value is reported as 10 mm.
`CC(C)CCC[C@@H](C)[C@H]1CC[C@H]2C3=CC[C@@H]4C(=O)NC(=O)[C@@H]4[C@@H]3CC[C@]12C` came in with an IC50 with HL-60 of 16 µM. The “diameter of the inhibition zone (DIZ)” value amounted to 24 mm in the assay with Escherichia coli; 11 mm in [1]; 14 mm in the assay on Staphylococcus equorum; 15 mm with Streptococcus entericus; 15 mm with Nakaseomyces glabratus. For the same molecule, the “diameter of the inhibition zone (DIZ)” value (with Yarrowia lipolytica; in the assay on Aspergillus niger; in assay [2]) was “inactive” in each case.
`CC(C)CCC[C@@H](C)[C@H]1CC[C@H]2C3=CCn4c(=O)c5ccccc5c(=O)n4[C@@H]3CC[C@]12C` gave a 50% inhibitory concentration (IC50) with HL-60 of 17 µM. Besides, the “diameter of the inhibition zone (DIZ)” value in the assay on Escherichia coli, with Staphylococcus equorum, in the assay with Streptococcus entericus, with Yarrowia lipolytica and in the assay on Aspergillus niger was “inactive” throughout. Also, the “diameter of the inhibition zone (DIZ)” value worked out at 7 mm in [1] and 10 mm with Nakaseomyces glabratus. In addition, the inhibition zone (IZ) in assay [2] is 7 mm.
Molecule `CC(C)CCC[C@@H](C)[C@H]1CC[C@H]2C(CCCCO)CCC[C@]12C` (mixture of isomers) came in with an IC50 in the assay on HL-60 of 13 µM.
Consider `CC(C)CCC[C@@H](C)[C@H]1CC[C@H]2C(CCCCN3C(=O)C=CC3=O)CCC[C@]12C` (mixture of isomers), for which the IC50 in the assay with HL-60 amounted to 14 µM. Also, the “diameter of the inhibition zone (DIZ)” value in the assay with Escherichia coli is given as 10 mm; in assay [1] it was 9 mm; in the assay on Staphylococcus equorum, 11 mm; in the assay on Streptococcus entericus it was 12 mm; in the assay with Nakaseomyces glabratus, 8 mm. Also, the “diameter of the inhibition zone (DIZ)” value in the assay on Yarrowia lipolytica and with Aspergillus niger was “inactive” in each case. Besides, the inhibition zone (IZ) in assay [2] was 9 mm.
As to `CN(C)[C@@H]1C(O)=C(C(N)=O)C(=O)[C@@]2(O)C(O)=C3C(=O)c4c(O)cccc4[C@@](C)(O)[C@H]3C[C@@H]12` [TETRACYCLINE], the “diameter of the inhibition zone (DIZ)” value in the assay with Escherichia coli came out at 30 mm; in assay [1] it was 25 mm; in the assay on Staphylococcus equorum, 30 mm; in the assay on Streptococcus entericus, 22 mm.
`CCN1C(=O)[C@H]2[C@H](CC=C3[C@H]2CC[C@]2(C)[C@@H]([C@H](C)CCCC(C)C)CC[C@@H]32)C1=O` returned an IC50 in the assay with HL-60 of 13 µM. Besides, the “diameter of the inhibition zone (DIZ)” value with Escherichia coli worked out at 7 mm; in assay [1] it was 7 mm; in the assay on Staphylococcus equorum it was 8 mm; with Streptococcus entericus, 11 mm; in the assay on Nakaseomyces glabratus, 8 mm. The “diameter of the inhibition zone (DIZ)” value in the assay on Yarrowia lipolytica and in the assay on Aspergillus niger was “inactive” throughout. For the same molecule, the inhibition zone (IZ) in [2] is 7 mm.
On to `CC(C)CCC[C@@H](C)[C@H]1CC[C@H]2C(C#CCCN3C(=O)C=CC3=O)=CCC[C@]12C`, for which half-maximal inhibition in the assay with HL-60 (IC50) was put at 46 µM. The “diameter of the inhibition zone (DIZ)” value amounted to 15 mm in the assay on Escherichia coli; 13 mm in assay [1]; 11 mm in the assay with Staphylococcus equorum; 15 mm in the assay on Streptococcus entericus; 10 mm with Nakaseomyces glabratus. The “diameter of the inhibition zone (DIZ)” value in the assay on Yarrowia lipolytica and in the assay with Aspergillus niger was “inactive” throughout. Besides, the inhibition zone (IZ) in [2] came to 12 mm.
Regarding `Clc1ccccc1C(c1ccccc1)(c1ccccc1)n1ccnc1` [CLOTRIMAZOLE], the “diameter of the inhibition zone (DIZ)” value is 18 mm with Yarrowia lipolytica, 18 mm with Nakaseomyces glabratus and 13 mm with Aspergillus niger. The inhibition zone (IZ) in assay [2] was found to be 20 mm.
Regarding `CC(C)CCC[C@@H](C)[C@H]1CC[C@H]2C3=CC[C@@H]4C(=O)N(C)C(=O)[C@@H]4[C@@H]3CC[C@]12C`, the IC50 in the assay on HL-60 stood at 15 µM. Also, the “diameter of the inhibition zone (DIZ)” value was 10 mm with Escherichia coli, 7 mm in assay [1], 10 mm with Streptococcus entericus and 10 mm in the assay with Nakaseomyces glabratus. The “diameter of the inhibition zone (DIZ)” value in the assay on Staphylococcus equorum, in the assay on Yarrowia lipolytica and with Aspergillus niger was “inactive” throughout. The inhibition zone (IZ) in assay [2] turned out to be 14 mm.
`CCCN1C(=O)[C@H]2[C@H](CC=C3[C@H]2CC[C@]2(C)[C@@H]([C@H](C)CCCC(C)C)CC[C@@H]32)C1=O` came in with an IC50 in the assay with HL-60 of 7 µM. Besides, the “diameter of the inhibition zone (DIZ)” value turned out to be 7 mm in the assay with Escherichia coli; 7 mm in assay [1]; 7 mm in the assay on Streptococcus entericus; 10 mm in the assay with Yarrowia lipolytica; 6 mm in the assay with Nakaseomyces glabratus. The “diameter of the inhibition zone (DIZ)” value in the assay with Staphylococcus equorum and in the assay with Aspergillus niger was “inactive” in each case. Moreover, the inhibition zone (IZ) in [2] is 14 mm.
